In data set [1] the target is T1, CARM1 (Homo sapiens, UniProt Q86X55).
T1 sequence (Q86X55 1-608): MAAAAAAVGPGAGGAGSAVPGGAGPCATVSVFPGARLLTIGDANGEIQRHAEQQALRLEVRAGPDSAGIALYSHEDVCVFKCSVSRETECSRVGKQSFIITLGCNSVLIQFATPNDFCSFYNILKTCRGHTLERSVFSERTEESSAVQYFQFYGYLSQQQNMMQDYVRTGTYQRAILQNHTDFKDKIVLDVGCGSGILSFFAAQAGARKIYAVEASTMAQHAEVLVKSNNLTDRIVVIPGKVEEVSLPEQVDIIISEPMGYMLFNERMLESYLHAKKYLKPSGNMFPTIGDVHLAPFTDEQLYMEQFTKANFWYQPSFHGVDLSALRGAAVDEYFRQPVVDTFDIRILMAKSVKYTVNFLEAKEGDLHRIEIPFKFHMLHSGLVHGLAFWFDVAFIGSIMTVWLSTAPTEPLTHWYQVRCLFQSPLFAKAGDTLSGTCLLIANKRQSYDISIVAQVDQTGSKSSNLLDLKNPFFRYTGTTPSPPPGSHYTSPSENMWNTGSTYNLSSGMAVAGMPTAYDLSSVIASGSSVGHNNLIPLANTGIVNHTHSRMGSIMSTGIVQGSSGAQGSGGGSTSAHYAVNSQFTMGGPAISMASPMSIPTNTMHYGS
The data set can be described thus: In vitro methylation assay, CARM1 with PABP1 as substrate. In kind it is biochemical. As to conditions: for effect against PABP1 methylation by CARM1 (fluorograph): compound at 20 μM.

A further data set has as its target T2, SET7 (Homo sapiens, UniProt Q8WTS6).
T2 sequence (Q8WTS6 1-366): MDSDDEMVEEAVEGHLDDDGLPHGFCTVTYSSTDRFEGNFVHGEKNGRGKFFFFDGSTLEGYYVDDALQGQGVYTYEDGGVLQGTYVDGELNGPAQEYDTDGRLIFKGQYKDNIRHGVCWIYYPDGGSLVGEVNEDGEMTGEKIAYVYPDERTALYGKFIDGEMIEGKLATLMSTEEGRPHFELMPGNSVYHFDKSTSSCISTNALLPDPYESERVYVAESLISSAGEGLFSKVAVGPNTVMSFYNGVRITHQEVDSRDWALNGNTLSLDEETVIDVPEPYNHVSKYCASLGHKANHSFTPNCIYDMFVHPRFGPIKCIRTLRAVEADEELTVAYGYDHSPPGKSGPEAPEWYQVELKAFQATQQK
As to the kind of experiment: In vitro methylation assay, SET7 with histone H3 as substrate. In kind it is biochemical. As to conditions: compound at 100 μM.

Data set [2] has as its target T1, CARM1. In kind it is biochemical. As to conditions: compound at 100 μM; substrates PABP1, CA150, SmB, histone H3. Put shortly:
(§1)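 Recombinant enzyme (0.1–0.2 μM) and substrate (0.5–1.5 μM) are incubated with [methyl-³H]AdoMet (85 Ci/mmol) in PBS pH 7.4. Test compound is present at 100 μM. Reactions run 90 min at 30 °C, are resolved by SDS/PAGE and transferred to PVDF. The membrane is sprayed with Enhance and exposed to film overnight. Substrate bands are located by Ponceau S, excised and counted (dpm) for graphic depiction.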

A further data set addresses PRMT3 (Homo sapiens, UniProt O60678). The data set can be described thus: In vitro methylation fluorograph, PRMT3 with NPL3 and rpS2 as substrates. The data set is classed as biochemical. As to conditions: compound at 100 μM. Put shortly: as §1
A further data set addresses DOTL1 (Homo sapiens, UniProt Q8TEK3). The data set can be described thus: In vitro methylation fluorograph, DOTL1 with nucleosome as substrate. As to conditions: compound at 100 μM. In kind it is biochemical. Put shortly:
as §1

The target of the next data set is T3, Suv39H1 (Homo sapiens, UniProt O43463).
T3 sequence (O43463 1-412): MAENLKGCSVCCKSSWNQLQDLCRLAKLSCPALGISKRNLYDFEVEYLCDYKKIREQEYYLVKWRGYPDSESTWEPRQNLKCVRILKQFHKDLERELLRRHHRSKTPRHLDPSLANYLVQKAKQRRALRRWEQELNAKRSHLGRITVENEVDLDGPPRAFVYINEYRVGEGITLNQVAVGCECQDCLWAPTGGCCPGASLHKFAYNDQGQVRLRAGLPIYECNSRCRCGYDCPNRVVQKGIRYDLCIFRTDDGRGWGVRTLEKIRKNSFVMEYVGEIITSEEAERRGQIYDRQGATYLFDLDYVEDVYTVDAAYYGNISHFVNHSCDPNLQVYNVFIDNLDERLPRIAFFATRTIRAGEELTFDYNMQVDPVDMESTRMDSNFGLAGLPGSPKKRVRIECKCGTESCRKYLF
The data set can be described thus: In vitro methylation fluorograph, Suv39H1 with H3 as substrate. In kind it is biochemical. As to conditions: compound at 100 μM. The gist of the method:
as §1

A further data set has as its target T4, G9a (Homo sapiens, UniProt Q96KQ7).
T4 sequence (Q96KQ7 1-1210): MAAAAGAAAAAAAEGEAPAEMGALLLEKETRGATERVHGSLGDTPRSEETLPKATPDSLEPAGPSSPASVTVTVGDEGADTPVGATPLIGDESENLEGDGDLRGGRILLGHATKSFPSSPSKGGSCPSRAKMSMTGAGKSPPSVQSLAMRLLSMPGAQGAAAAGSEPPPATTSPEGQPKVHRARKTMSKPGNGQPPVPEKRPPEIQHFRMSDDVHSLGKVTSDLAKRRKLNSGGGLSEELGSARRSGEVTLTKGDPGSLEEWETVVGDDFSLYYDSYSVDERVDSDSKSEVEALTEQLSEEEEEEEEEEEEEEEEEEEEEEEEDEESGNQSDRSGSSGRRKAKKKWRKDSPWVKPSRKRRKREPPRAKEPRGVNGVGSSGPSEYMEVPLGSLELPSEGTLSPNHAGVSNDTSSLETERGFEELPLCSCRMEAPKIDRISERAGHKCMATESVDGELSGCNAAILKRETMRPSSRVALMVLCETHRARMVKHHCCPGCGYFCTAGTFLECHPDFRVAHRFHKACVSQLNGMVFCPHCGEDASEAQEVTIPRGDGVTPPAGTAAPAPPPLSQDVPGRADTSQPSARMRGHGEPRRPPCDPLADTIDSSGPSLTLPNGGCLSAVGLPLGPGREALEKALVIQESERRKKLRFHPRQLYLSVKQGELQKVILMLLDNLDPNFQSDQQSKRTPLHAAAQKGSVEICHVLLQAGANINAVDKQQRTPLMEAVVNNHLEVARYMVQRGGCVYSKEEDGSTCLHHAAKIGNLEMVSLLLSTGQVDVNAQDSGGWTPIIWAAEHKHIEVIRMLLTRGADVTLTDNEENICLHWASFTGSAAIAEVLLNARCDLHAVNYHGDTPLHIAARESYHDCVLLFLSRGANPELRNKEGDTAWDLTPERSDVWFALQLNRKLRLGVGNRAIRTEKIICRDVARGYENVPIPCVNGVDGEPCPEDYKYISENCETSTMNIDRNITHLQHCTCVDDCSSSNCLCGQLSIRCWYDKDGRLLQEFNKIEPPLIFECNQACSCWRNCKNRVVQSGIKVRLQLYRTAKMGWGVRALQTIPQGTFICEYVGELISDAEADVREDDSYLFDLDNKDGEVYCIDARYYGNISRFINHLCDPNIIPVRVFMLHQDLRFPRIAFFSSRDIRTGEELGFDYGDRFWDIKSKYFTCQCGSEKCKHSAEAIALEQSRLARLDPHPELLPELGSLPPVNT
The data set can be described thus: In vitro methylation fluorograph, G9a with H3 as substrate. In kind it is biochemical. As to conditions: compound at 100 μM. Put shortly: as §1

In data set [3] the test system is Flag-PABP1 methylation in HEK293 cells. The data set can be described thus: Tetracycline-inducible Flag-PABP1 methylation reporter system in HEK293 cells. The data set is classed as cell-based, human. As to conditions: tetracycline-induced Flag-PABP1, methyl-specific PABP1 antibody. The gist of the method:
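HEK293 cells engineered with a tetracycline-controlled TetR repressor carry tetO-regulated Flag-PABP1. Tetracycline is added with test compound to induce Flag-PABP1. Lysates are resolved by SDS-PAGE, where Flag-PABP1 migrates slower than endogenous PABP1. Its methylation is detected by immunoblot with an in-house methyl-specific PABP1 antibody.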

For another data set, the system named is LNCaP cells. The data set can be described thus: Cell viability by Cell Titer-Glo. As to conditions: at concentrations that impacted the luciferase assay. In kind it is cell-based. Put shortly: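 LNCaP cells are grown in phenol-red-free RPMI1640 with 10% charcoal-stripped FCS and transfected with PSA(ARE)-LUC and CMV-Renilla. After 12 h they are treated with 20 nM DHT plus increasing concentrations of test compound. After 42–44 h, cells are washed twice with PBS and harvested, and 1/6 of them is assayed with CellTiter-Glo luminescent reagent for ATP-based viability.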

A further data set has as its target PRMT5 (Homo sapiens, UniProt O14744). The data set can be described thus: In vitro methylation fluorograph, PRMT5 with histone H4 as substrate. In kind it is biochemical. As to conditions: compound at 100 μM. The gist of the method: as §1
Data set [4] has as its system PSA promoter in LNCaP cells. The data set can be described thus: PSA luciferase assay in LNCaP cells. As to conditions: two days, relative to CMV-Renilla control. The data set is classed as cell-based, human. Put shortly: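 LNCaP cells are grown in phenol-red-free RPMI1640 with 10% charcoal-stripped FCS and seeded ~20 h before Lipofectamine transfection with 300 ng PSA(ARE)-LUC and 2 ng humanized CMV-Renilla. After 12 h, cells receive 20 nM DHT plus test compound at increasing concentrations. After 42–44 h, 5/6 of the washed, harvested cells go to a dual luciferase assay, normalised to Renilla. Values are mean ± SD of triplicates.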

Sequence of DOTL1 (Q8TEK3 whole entry): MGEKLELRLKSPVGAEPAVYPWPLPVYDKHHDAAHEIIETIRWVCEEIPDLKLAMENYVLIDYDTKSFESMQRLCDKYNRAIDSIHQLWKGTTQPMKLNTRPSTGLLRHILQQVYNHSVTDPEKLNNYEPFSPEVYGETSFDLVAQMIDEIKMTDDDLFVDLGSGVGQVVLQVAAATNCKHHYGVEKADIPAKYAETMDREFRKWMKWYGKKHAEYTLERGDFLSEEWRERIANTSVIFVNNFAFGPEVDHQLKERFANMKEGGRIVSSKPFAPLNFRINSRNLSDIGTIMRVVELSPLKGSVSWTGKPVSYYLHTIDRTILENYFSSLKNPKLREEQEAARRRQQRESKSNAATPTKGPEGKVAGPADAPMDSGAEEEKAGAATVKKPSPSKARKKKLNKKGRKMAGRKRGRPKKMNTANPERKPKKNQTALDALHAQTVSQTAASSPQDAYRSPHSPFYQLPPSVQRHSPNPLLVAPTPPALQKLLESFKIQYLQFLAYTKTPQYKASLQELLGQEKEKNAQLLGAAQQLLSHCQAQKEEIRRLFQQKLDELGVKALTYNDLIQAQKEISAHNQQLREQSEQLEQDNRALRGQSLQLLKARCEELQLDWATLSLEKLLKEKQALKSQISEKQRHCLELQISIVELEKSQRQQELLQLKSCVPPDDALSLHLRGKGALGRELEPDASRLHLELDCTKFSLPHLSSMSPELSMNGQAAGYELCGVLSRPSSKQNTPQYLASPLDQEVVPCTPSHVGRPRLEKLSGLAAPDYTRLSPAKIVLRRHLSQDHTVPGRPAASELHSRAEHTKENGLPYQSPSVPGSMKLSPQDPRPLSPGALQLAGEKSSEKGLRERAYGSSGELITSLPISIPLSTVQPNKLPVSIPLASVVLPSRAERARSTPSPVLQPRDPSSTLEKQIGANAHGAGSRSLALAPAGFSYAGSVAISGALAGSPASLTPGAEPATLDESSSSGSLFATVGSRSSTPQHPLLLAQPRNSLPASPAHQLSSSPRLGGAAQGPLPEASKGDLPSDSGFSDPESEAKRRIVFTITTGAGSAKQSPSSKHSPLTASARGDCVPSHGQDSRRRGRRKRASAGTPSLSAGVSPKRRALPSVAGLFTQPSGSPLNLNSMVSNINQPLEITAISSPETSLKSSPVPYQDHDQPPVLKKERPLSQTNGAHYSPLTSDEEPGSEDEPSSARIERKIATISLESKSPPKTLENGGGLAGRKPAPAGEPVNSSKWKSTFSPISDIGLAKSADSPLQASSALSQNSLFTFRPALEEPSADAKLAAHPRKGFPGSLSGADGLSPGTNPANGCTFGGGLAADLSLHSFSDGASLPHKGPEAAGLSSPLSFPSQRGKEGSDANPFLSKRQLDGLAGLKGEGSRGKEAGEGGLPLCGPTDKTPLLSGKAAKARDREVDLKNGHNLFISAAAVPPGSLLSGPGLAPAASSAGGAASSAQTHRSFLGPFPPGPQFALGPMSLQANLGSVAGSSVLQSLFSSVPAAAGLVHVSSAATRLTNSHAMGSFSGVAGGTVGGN
Sequence of PRMT3 (O60678 whole entry, species assumed): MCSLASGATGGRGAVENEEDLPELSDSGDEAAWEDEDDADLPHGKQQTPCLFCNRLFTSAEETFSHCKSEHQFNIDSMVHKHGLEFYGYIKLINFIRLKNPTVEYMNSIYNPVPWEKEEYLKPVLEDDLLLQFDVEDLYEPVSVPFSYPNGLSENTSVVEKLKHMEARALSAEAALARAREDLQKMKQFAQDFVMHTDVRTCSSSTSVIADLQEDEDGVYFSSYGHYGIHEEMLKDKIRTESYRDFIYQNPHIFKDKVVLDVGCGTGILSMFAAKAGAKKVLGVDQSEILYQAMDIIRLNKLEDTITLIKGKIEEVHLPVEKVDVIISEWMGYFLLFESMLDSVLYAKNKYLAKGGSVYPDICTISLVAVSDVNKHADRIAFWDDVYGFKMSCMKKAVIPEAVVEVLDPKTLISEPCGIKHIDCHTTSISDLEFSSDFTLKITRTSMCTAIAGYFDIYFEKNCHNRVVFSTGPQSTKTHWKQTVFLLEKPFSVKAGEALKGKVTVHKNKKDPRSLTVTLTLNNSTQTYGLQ
Sequence of PRMT5 (O14744 whole entry, species assumed): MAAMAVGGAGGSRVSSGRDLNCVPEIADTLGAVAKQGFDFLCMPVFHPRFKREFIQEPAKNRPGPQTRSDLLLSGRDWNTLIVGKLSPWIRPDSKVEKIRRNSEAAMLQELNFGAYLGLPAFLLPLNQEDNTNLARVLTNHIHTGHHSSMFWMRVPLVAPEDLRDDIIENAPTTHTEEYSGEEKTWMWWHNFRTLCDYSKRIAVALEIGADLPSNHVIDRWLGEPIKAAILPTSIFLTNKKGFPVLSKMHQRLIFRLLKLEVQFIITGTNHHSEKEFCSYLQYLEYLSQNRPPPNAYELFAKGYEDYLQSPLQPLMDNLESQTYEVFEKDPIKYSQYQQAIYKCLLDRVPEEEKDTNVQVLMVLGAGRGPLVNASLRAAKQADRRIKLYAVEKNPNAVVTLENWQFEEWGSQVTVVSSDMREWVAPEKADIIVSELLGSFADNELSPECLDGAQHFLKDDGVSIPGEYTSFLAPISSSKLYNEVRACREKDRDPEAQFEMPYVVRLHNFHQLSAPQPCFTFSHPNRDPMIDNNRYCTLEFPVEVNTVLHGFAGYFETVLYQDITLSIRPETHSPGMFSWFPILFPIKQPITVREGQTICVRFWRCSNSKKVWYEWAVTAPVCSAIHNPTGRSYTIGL

As for `O=C1/C(=C/c2ccc(O)c(Br)c2)CN(Cc2ccccc2)C/C1=C\c1ccc(O)c(Br)c1` [7g, 1-benzyl-3,5-bis(3-bromo-4-hydroxybenzylidene) piperidin-4-one], the “enzyme preference of inhibition (in words)” value on CARM1 [1] (series 7a-m, IC50 determination vs PRMT1, CARM1, SET7 (Table S1)) is recorded as “preferably inhibited CARM1”. For the same compound, at SET7, the “activity against SET7 (fluorograph)” value is reported as “No significant activity”. Moreover, the “inhibition of CARM1 activity on various substrates (fluorograph)” value (“inhibition of CARM1 activity” for short) on CARM1 [2] is reported as “strongly inhibited”. The “inhibition of PRMT3 (fluorograph)” value at PRMT3 is “able to inhibit to some extent”. Moreover, the “activity against DOTL1 (fluorograph)” value on DOTL1 is “No significant activity”. The “activity against Suv39H1 (fluorograph)” value on Suv39H1 was “No significant activity”. Also, on G9a, the “activity against G9a (fluorograph)” value was “No significant activity”. The “inhibition of Flag-PABP1 methylation” value in data set [3] is reported as “able to inhibit”. The “effects on cell viability” value in the data set on LNCaP cells is “no or little effects”.

For the compound `O=C1/C(=C/c2ccc(O)c(Br)c2)CN(CC(=O)c2ccccc2)C/C1=C\c1ccc(O)c(Br)c1` [8l], the “activity against SET7 (fluorograph)” value at SET7 is given as “No significant activity”. Moreover, the “inhibition of CARM1 activity” value on CARM1 [2] was “strongly inhibited”. On PRMT5, the “inhibition of PRMT5 (fluorograph)” value was “high inhibition”. In addition, the “activity against DOTL1 (fluorograph)” value at DOTL1 is on record as “No significant activity”. Further, at Suv39H1, the “activity against Suv39H1 (fluorograph)” value is on record as “No significant activity”. For the same compound, on G9a, the “activity against G9a (fluorograph)” value is on record as “No significant activity”. In addition, the “inhibition of Flag-PABP1 methylation” value in data set [3] is “only 7g was able to inhibit”. Moreover, the “concentration effective on PSA reporter activity” value in [4] stood at 30 µM. For the same compound, the “effects on cell viability” value with LNCaP cells is given as “no or little effects”.

In the case of `O=C1/C(=C/c2ccc(O)c(Br)c2)CN(Cc2cccc(Cl)c2)C/C1=C\c1ccc(O)c(Br)c1` [8e], the “activity against SET7 (fluorograph)” value at SET7 is “No significant activity”. The “inhibition of CARM1 activity” value on CARM1 [2] was “strongly inhibited”. The “inhibition of PRMT3 (fluorograph)” value against PRMT3 is recorded as “able to inhibit to some extent”. The “inhibition of PRMT5 (fluorograph)” value at PRMT5 was “high inhibition”. The “activity against DOTL1 (fluorograph)” value at DOTL1 was “No significant activity”. For the same compound, the “activity against Suv39H1 (fluorograph)” value on Suv39H1 is “No significant activity”. The “activity against G9a (fluorograph)” value on G9a is “No significant activity”. In addition, the “inhibition of Flag-PABP1 methylation” value in data set [3] is “only 7g was able to inhibit”.

For `Cc1ccc(CN2C/C(=C\c3ccc(O)c(Br)c3)C(=O)/C(=C/c3ccc(O)c(Br)c3)C2)cc1` [8c], on CARM1 [1], the “effect against PABP1 methylation by CARM1 (fluorograph)” value is “no effect”.

For the compound `O=C1/C(=C/c2ccc(O)c(Br)c2)CN(CCCc2ccccc2)C/C1=C\c1ccc(O)c(Br)c1` [8k], the “effect against PABP1 methylation by CARM1 (fluorograph)” value on CARM1 [1] is on record as “no effect”.

The record behind these values is PMC3487391 (Journal of medicinal chemistry, 2011).
